Data set [1] in a line: Relative rate determined by setting MTII equal to 1 and dividing the apparent k-1 by the MTII value. It is filed as ADME.
Data set [2] addresses T1, Melanocyte-stimulating hormone receptor (Homo sapiens, UniProt Q01726). As to the kind of experiment: Effective concentration against Melanocortin 1 receptor transfected into L-cells was determined by concentration of peptide for 50% maximal cAMP generation. In kind it is functional. An outline of the steps: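 Human MC1R stably transfected into mouse L-cells, grown to confluence. Stopped with ice-cold ethanol. cAMP in the dried supernatant measured by competitive binding kit. Value is concentration for 50% maximal cAMP generation; n = 4.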

For data set [3], the target named is T1, Melanocyte-stimulating hormone receptor. As to the kind of experiment: The concentration that inhibits 50% specific binding was determined against the Melanocortin 1 receptor. An outline of the steps:
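Cloned human MC1R stably expressed in L-cells, grown to confluence. Cells washed in binding buffer (MEM, 25 mM HEPES pH 7.4, 0.2% BSA, phenanthroline, leupeptin, bacitracin). Cells washed, lysed in NaOH/Triton, gamma counted.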

The target of data set [4] is Melanocortin 1 receptor (Rana pipiens). Nature of the data set: Effective concentration for the effect of Melanocortin 1 receptor in the frog skin.

The record followed here is ChEMBL document CHEMBL1128196, “Topographical modification of melanotropin peptide analogues with beta-methyltryptophan isomers at position 9 leads to differential potencies and prolonged biological activities” (J Med Chem, 1995).

pEC50, pIC50: −log10 of the molar value.

T1 sequence (Q01726 whole entry): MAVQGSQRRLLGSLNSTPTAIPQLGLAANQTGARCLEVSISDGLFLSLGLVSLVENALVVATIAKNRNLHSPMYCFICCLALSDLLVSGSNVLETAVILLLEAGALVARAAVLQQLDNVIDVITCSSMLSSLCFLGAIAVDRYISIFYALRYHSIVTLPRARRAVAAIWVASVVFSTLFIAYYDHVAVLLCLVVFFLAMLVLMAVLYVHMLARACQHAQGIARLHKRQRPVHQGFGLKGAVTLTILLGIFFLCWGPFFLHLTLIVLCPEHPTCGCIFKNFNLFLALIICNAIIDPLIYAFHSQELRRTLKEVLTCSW

As to `CCCC[C@H](NC(C)=O)C(=O)N[C@@H](CC(=O)O)C(=O)N[C@@H](Cc1c[nH]cn1)C(=O)N[C@@H](Cc1ccccc1)C(=O)N[C@@H](CCCN=C(N)N)C(=O)N[C@@H](C(=O)N[C@@H](CCCCN)C(N)=O)[C@H](C)c1c[nH]c2ccccc12`, the Relative dissociation rate in data set [1] is recorded as 2.33. Besides, in data set [2], the negative logarithm of the EC50 (pEC50) (commonly −log10 of the EC50, conventionally taken in molar units) is 9.40. Besides, the negative logarithm of the IC50 (pIC50) (usually −log10 of the IC50, conventionally taken in molar units) in data set [3] was 8.70.
With `CCCC[C@H](NC(C)=O)C(=O)N[C@H]1CC(=O)NCCCCC(C(N)=O)NC(=O)C([C@H](C)c2c[nH]c3ccccc23)NC(=O)[C@H](CCCN=C(N)N)NC(=O)C(Cc2ccccc2)NC(=O)[C@H](Cc2c[nH]cn2)NC1=O` (single isomer, unassigned), the Relative dissociation rate in data set [1] is on record as 2.5. The pEC50 in data set [2] is 8.52; in data set [4] it was 7.54. The same molecule had a negative-log IC50 (pIC50) in data set [3] of 7.82.
The matching figures for `CCCC[C@H](NC(C)=O)C(=O)N[C@H]1CC(=O)NCCCCC(C(N)=O)NC(=O)C([C@@H](C)c2c[nH]c3ccccc23)NC(=O)[C@H](CCCN=C(N)N)NC(=O)C(Cc2ccccc2)NC(=O)[C@H](Cc2c[nH]cn2)NC1=O` (single isomer, unassigned): 0.75, 9.52, 9.36 and 9.30.
The like results for `CCCC[C@H](NC(C)=O)C(=O)N[C@H]1CC(=O)NCCCCC(C(N)=O)NC(=O)[C@@H]([C@@H](C)c2c[nH]c3ccccc23)NC(=O)[C@H](CCCN=C(N)N)NC(=O)C(Cc2ccccc2)NC(=O)[C@H](Cc2c[nH]cn2)NC1=O` (single isomer, unassigned) were, in that order, 2.58, 9.00, 10.22 and 8.52.
